Laboratory results from ChEMBL document CHEMBL1143468, “Novel 3,4-diarylpyrazolines as potent cannabinoid CB1 receptor antagonists with lower lipophilicity” (Bioorg Med Chem Lett, 2005).

How the values were obtained:
Rattus norvegicus = experiment: Antagonism of CP-55940 induced hypotension in rat expressed as effective dose upon peroral administration; conditions: po
Mus musculus = experiment: Antagonism of WIN-55212-2 induced hypothermia in mice expressed as least effective dose upon peroral administration; format: functional
[1] = Partition coefficient (logP) (HPLC); format: physicochemical; conditions: octanol/water
Method in brief: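 logP was measured with a validated reverse-phase HPLC method.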

P-glycoprotein (ABCB1) = P-glycoprotein (ABCB1) (Homo sapiens, UniProt P08183); experiment: P-glycoprotein-based membrane transport factor, expressed as the ratio of the bottom to top transport and top to bottom transport; conditions: not told
Sequence of P-glycoprotein (ABCB1) (P08183 whole entry): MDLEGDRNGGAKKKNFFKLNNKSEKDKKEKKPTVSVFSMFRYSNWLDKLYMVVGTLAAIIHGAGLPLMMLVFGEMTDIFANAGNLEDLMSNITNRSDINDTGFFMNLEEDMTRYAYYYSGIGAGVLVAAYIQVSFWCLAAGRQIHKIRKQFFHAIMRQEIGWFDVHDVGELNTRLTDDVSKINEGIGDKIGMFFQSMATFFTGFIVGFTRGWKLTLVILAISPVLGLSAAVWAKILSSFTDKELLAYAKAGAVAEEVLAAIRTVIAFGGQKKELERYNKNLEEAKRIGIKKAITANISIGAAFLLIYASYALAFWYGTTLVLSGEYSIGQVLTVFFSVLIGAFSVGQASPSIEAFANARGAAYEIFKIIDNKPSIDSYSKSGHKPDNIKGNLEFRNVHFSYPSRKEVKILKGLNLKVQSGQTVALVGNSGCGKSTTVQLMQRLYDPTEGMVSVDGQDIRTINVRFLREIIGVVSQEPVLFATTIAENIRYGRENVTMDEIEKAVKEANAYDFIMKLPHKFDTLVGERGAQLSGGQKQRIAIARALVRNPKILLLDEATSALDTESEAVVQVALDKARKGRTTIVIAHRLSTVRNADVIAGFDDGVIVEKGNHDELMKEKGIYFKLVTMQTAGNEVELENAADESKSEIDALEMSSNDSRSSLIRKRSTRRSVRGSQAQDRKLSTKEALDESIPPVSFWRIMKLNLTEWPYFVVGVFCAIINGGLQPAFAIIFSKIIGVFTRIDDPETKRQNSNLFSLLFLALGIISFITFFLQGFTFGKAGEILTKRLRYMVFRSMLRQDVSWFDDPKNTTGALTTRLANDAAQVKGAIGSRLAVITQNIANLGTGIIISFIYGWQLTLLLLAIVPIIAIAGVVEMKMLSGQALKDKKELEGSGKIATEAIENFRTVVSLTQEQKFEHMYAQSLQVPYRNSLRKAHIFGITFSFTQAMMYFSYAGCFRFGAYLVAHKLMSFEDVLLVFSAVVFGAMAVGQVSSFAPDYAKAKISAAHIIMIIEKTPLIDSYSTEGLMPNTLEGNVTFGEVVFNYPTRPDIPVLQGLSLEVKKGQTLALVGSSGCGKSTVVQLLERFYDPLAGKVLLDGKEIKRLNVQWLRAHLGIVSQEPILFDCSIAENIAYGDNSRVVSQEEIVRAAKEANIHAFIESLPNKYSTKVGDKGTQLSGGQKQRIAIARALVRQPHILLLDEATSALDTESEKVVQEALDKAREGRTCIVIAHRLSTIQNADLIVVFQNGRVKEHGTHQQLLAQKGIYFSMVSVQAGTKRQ

Cannabinoid receptor 1 = Cannabinoid receptor 1 (Homo sapiens, UniProt P21554); experiment: biochemical; format: cell-based, CHO
Sequence of Cannabinoid receptor 1 (P21554 whole entry): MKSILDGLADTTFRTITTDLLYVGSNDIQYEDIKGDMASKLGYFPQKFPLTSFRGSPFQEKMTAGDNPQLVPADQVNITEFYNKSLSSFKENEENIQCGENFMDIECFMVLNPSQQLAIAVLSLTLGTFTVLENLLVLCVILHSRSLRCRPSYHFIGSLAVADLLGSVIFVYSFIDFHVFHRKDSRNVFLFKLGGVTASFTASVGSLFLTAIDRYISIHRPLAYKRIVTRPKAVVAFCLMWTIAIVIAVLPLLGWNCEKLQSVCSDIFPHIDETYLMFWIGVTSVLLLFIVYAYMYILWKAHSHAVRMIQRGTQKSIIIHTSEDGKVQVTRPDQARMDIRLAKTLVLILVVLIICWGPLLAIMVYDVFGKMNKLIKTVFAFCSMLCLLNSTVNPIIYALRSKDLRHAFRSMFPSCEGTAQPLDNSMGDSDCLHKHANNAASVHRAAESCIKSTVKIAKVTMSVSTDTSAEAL

Cannabinoid receptor 2 = Cannabinoid receptor 2 (Homo sapiens, UniProt P34972); experiment: Displacement of specific CP-55940 binding in CHO cells stably transfected with human cannabinoid receptor 2; format: cell-based
Sequence of Cannabinoid receptor 2 (P34972 whole entry): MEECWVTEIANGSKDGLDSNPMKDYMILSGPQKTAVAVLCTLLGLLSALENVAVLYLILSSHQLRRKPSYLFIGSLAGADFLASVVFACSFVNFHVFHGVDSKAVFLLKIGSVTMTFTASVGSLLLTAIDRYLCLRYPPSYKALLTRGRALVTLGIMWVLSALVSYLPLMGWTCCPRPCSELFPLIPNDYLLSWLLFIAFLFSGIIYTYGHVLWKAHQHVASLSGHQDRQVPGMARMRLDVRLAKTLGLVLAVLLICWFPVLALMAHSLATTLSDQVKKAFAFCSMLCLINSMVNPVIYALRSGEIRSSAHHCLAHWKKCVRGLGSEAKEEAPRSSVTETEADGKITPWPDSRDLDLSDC

## Cc1c(C(=O)NN2CCCCC2)nn(-c2ccc(Cl)cc2Cl)c1-c1ccc(Cl)cc1 [RIMONABANT]
Rattus norvegicus
  ED50: 3.2 mg/kg
Mus musculus
  LED: 3 mg/kg

## CN/C(=N\S(=O)(=O)N1CCCCC1)N1C[C@H](c2ccccc2)C(c2ccc(Cl)cc2)=N1
Rattus norvegicus
  ED50: 8 mg/kg
[1]
  logP: 4.8
Mus musculus
  LED: 10 mg/kg
P-glycoprotein (ABCB1)
  efflux ratio: 1.4

## CCN(CC)S(=O)(=O)NC(=NC)N1CC(c2cccnc2)C(c2ccc(Cl)cc2)=N1 (stereo not drawn)
Cannabinoid receptor 1
  Ki: 0.141 µM
Rattus norvegicus
  ED50: > 30 mg/kg
[1]
  logP: 3.2
Cannabinoid receptor 2
  Ki: 9.08 µM
P-glycoprotein (ABCB1)
  efflux ratio: 3.4

## CC/N=C(\NS(=O)(=O)N(CC)CC)N1CC(c2ccccc2)C(c2ccc(Cl)cc2)=N1 (stereo not drawn)
Cannabinoid receptor 1
  Ki: 0.209 µM
Cannabinoid receptor 2
  Ki: 2.86 µM

## CN=C(NS(=O)(=O)N1CCS(=O)(=O)CC1)N1CC(c2ccccc2)C(c2ccc(Cl)cc2)=N1 (stereo not drawn)
Cannabinoid receptor 1
  Ki: 0.832 µM

## CCN(C)S(=O)(=O)NC(=NC)N1CC(c2ccccc2)C(c2ccc(Cl)cc2)=N1 (stereo not drawn)
Cannabinoid receptor 1
  Ki: 0.117 µM
Cannabinoid receptor 2
  Ki: 1.87 µM

## CN=C(NS(=O)(=O)N1CCCC1)N1CC(c2ccccc2)C(c2ccc(Cl)cc2)=N1 (stereo not drawn)
Cannabinoid receptor 1
  Ki: 0.231 µM
Cannabinoid receptor 2
  Ki: 1.6 µM

## C/N=C(\NS(=O)(=O)N1CCOCC1)N1CC(c2ccccc2)C(c2ccc(Cl)cc2)=N1 (stereo not drawn)
Rattus norvegicus
  ED50: 27 mg/kg
[1]
  logP: 3.8
Mus musculus
  LED: 3 mg/kg
Cannabinoid receptor 2
  Ki: 5.37 µM

## C/N=C(\NS(=O)(=O)N1CCSCC1)N1CC(c2ccccc2)C(c2ccc(Cl)cc2)=N1 (stereo not drawn)
Cannabinoid receptor 1
  Ki: 0.024 µM
Cannabinoid receptor 2
  Ki: 3.53 µM

## CN/C(=N\S(=O)(=O)c1ccc(Cl)cc1)N1C[C@H](c2ccccc2)C(c2ccc(Cl)cc2)=N1 [IBIPINABANT]
Rattus norvegicus
  ED50: 5.5 mg/kg
[1]
  logP: 5.1
Mus musculus
  LED: 3 mg/kg

## C/N=C(\NS(=O)(=O)N(C)C(C)C)N1CC(c2ccccc2)C(c2ccc(Cl)cc2)=N1 (stereo not drawn)
Cannabinoid receptor 1
  Ki: 0.032 µM
Cannabinoid receptor 2
  Ki: 1.13 µM

## CNC(=NS(=O)(=O)N1CCCCCCC1)N1CC(c2ccccc2)C(c2ccc(Cl)cc2)=N1 (stereo not drawn)
Cannabinoid receptor 1
  Ki: 0.125 µM
Cannabinoid receptor 2
  Ki: 2.58 µM

## CNC(=NS(=O)(=O)N1CCCCC1)N1CC(c2ccccc2)C(c2ccc(Cl)cc2)=N1 (stereo not drawn)
Cannabinoid receptor 2
  Ki: 1.32 µM

## CN/C(=N\S(=O)(=O)N1CCCCCC1)N1CC(c2ccccc2)C(c2ccc(Cl)cc2)=N1 (stereo not drawn)
Cannabinoid receptor 1
  Ki: 0.155 µM
Cannabinoid receptor 2
  Ki: 1.03 µM

## C/N=C(\NS(=O)(=O)N(C)C)N1CC(c2ccccc2)C(c2ccc(Cl)cc2)=N1 (stereo not drawn)
Cannabinoid receptor 2
  Ki: 3.83 µM

## CCN(CC)S(=O)(=O)N/C(=N\C)N1CC(c2ccccc2)C(c2ccc(Cl)cc2)=N1 (stereo not drawn)
Cannabinoid receptor 1
  Ki: 0.03 µM
Rattus norvegicus
  ED50: 20 mg/kg
[1]
  logP: 4.8
Mus musculus
  LED: 3 mg/kg
Cannabinoid receptor 2
  Ki: 3.27 µM
P-glycoprotein (ABCB1)
  efflux ratio: 1.5

## CCN(CC)S(=O)(=O)N=C(NC(C)C)N1CC(c2ccccc2)C(c2ccc(Cl)cc2)=N1 (stereo not drawn)
Cannabinoid receptor 1
  Ki: 0.06 µM
Cannabinoid receptor 2
  Ki: 2.75 µM
